Source: ChEMBL document CHEMBL4665899, “Exploring the Chemical Space of Benzothiazole-Based DNA Gyrase B Inhibitors” (ACS Med Chem Lett, 2020)
Values after ≈ are worked out from the molar mass of the structure shown.

Assays:
DNA gyrase [1] = biological target: DNA gyrase (Escherichia coli, UniProt P0AES4+P0AES6); experiment: Inhibition of Escherichia coli DNA gyrase using relaxed pNO1 plasmid DNA as substrate incubated for 30 mins by fluorescence assay; assay type: protein-complex assay
DNA gyrase [2] = biological target: DNA gyrase (Staphylococcus aureus, UniProt P0A0K8+P20831); experiment: Inhibition of Staphylococcus aureus DNA gyrase using relaxed pNO1 plasmid DNA as substrate incubated for 30 mins by fluorescence assay; assay type: protein-complex assay
[3] = Inhibition of Escherichia coli DNA topoisomerase 4 using supercoiled pNO1 plasmid DNA as substrate incubated for 30 mins by fluorescence assay
Topoisomerase IV = Topoisomerase IV (Staphylococcus aureus, UniProt P0C1S7+P0C1U9); experiment: Inhibition of Staphylococcus aureus DNA topoisomerase 4 using supercoiled pNO1 plasmid DNA as substrate incubated for 30 mins by fluorescence assay; assay type: protein-complex assay
Enterococcus faecalis = experiment: Antibacterial activity against Enterococcus faecalis ATCC 29212 assessed as minimum inhibitory concentration required for >=90% inhibition of bacterial growth after 24 hrs by broth microdilution method; assay type: functional
Procedure, shortened: (§1)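 Strains were grown from cation-adjusted Mueller-Hinton agar slants into cation-adjusted MH broth at 37°C for 16-20 h at 100 rpm. Broth microdilution followed CLSI guidelines, with a final inoculum of 5×10^5 CFU/mL mixed 1:1 with compound in MH broth and incubated for 24 h at 37°C. Growth was read as A620 and expressed as percentage inhibition relative to untreated controls. Each plate included a ciprofloxacin positive control.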

Escherichia coli [4] = experiment: Antibacterial activity against Escherichia coli ATCC 25922 assessed as minimum inhibitory concentration required for >=90% inhibition of bacterial growth measured after 24 hrs by broth microdilution method; assay type: functional
Procedure, shortened: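 Cation-adjusted Mueller Hinton broth culture grown 16-20 h at 37°C with 100 rpm shaking. CLSI broth microdilution at a final inoculum of 5×10^5 CFU/mL, 8 concentrations from […], incubated 24 h at 37°C. A620 read and growth inhibition expressed as % of untreated controls. Ciprofloxacin positive control on every plate; n = 3.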

Pseudomonas aeruginosa = experiment: Antibacterial activity against Pseudomonas aeruginosa ATCC 27853 assessed as minimum inhibitory concentration required for >=90% inhibition of bacterial growth measured after 24 hrs by broth microdilution method; assay type: functional; procedure, shortened: as §1
Staphylococcus aureus = experiment: Antibacterial activity against Staphylococcus aureus ATCC 29213 assessed as minimum inhibitory concentration required for >=90% inhibition of bacterial growth measured after 24 hrs by broth microdilution method; assay type: functional; procedure, shortened: as §1
Escherichia coli [5] = experiment: Antibacterial activity against outer membrane impaired Escherichia coli JD17464 harboring lpxC mutant assessed as minimum inhibitory concentration required for >=90% inhibition of bacterial growth measured after 24 hrs by broth microdilution method; assay type: functional
Escherichia coli [6] = experiment: Antibacterial activity against efflux pump defective Escherichia coli JW5503 harbouring tolC mutant assessed as minimum inhibitory concentration required for >=90% inhibition of bacterial growth measured after 24 hrs by broth microdilution method; assay type: functional
Escherichia coli [7] = experiment: Inhibition of Escherichia coli DNA topoisomerase 4 assessed as enzyme residual activity at 10 uM using supercoiled pNO1 plasmid DNA as substrate incubated for 30 mins by fluorescence assay relative to control
[8] = biological target: Topoisomerase IV (Staphylococcus aureus) (UniProt P0C1U9+P0C1S7); experiment: Inhibition of Staphylococcus aureus DNA topoisomerase 4 assessed as enzyme residual activity at 10 uM using supercoiled pNO1 plasmid DNA as substrate incubated for 30 mins by fluorescence assay relative to control; assay type: protein-complex assay
[9] = biological target: DNA gyrase (Staphylococcus aureus) (UniProt P0A0K8+P20831); experiment: Inhibition of Staphylococcus aureus DNA gyrase assessed as enzyme residual activity at 10 uM using relaxed pNO1 plasmid DNA as substrate incubated for 30 mins by fluorescence assay relative to control; assay type: protein-complex assay
Chain of DNA gyrase (Staphylococcus aureus) (P0A0K8 2-644 limits assumed): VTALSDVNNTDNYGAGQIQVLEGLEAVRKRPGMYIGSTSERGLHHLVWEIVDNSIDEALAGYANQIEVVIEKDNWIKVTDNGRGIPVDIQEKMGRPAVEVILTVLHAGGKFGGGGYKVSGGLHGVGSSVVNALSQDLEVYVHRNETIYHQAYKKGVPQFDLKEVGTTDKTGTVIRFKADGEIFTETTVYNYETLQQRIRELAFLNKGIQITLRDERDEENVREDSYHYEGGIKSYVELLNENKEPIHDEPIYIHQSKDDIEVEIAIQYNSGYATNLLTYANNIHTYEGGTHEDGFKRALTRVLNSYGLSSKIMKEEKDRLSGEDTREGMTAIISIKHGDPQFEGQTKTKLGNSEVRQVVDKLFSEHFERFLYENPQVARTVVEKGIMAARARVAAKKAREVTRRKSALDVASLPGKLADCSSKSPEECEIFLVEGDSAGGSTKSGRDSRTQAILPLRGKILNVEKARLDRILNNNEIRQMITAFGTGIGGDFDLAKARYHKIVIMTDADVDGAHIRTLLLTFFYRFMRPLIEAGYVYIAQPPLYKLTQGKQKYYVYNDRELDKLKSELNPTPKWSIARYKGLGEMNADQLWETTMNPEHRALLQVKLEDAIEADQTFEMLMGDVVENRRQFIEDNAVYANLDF
Chain of DNA gyrase (Staphylococcus aureus) (P20831 whole entry partner): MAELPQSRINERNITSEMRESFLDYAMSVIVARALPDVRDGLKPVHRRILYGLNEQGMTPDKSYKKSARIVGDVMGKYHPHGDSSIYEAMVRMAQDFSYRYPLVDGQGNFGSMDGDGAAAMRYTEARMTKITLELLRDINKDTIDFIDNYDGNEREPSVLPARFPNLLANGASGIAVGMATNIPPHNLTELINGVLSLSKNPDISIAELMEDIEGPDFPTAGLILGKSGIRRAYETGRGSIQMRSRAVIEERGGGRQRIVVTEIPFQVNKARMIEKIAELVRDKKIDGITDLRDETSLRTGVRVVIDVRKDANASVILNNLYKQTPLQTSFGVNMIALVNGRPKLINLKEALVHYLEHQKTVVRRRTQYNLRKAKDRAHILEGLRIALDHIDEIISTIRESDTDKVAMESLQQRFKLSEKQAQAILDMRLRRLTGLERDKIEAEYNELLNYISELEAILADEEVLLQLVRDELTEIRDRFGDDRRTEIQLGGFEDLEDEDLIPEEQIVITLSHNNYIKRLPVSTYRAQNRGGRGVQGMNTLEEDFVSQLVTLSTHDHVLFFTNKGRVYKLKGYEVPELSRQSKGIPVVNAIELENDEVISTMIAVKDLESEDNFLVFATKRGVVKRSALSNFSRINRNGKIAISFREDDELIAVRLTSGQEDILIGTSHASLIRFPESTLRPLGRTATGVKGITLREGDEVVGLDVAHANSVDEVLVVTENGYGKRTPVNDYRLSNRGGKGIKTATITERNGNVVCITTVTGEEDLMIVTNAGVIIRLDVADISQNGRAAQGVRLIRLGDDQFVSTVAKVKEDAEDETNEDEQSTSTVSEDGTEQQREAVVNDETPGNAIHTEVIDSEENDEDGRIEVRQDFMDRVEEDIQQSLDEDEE

Chain of DNA gyrase (Staphylococcus aureus, UniProt P0A0K8+P20831) (P0A0K8 whole entry): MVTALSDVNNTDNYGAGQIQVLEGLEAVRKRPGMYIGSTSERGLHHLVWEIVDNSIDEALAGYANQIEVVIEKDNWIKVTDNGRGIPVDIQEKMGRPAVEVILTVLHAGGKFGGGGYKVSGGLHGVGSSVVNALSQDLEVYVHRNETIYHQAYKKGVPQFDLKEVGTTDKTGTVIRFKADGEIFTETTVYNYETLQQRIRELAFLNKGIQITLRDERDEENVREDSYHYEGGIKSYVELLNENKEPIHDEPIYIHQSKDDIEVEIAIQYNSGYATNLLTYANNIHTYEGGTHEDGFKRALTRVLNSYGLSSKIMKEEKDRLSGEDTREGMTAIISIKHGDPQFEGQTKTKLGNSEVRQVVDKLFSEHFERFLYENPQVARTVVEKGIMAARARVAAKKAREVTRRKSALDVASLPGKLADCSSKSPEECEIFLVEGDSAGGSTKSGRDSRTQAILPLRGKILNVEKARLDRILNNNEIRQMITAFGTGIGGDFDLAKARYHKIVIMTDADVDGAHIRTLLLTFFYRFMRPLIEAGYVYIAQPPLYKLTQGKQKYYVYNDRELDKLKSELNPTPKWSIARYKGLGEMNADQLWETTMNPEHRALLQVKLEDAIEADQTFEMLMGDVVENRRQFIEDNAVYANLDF
Chain of DNA gyrase (Staphylococcus aureus, UniProt P0A0K8+P20831) (P20831 whole entry): as the sequence (P20831 whole entry partner) above
Chain of Topoisomerase IV (P0C1U9 whole entry): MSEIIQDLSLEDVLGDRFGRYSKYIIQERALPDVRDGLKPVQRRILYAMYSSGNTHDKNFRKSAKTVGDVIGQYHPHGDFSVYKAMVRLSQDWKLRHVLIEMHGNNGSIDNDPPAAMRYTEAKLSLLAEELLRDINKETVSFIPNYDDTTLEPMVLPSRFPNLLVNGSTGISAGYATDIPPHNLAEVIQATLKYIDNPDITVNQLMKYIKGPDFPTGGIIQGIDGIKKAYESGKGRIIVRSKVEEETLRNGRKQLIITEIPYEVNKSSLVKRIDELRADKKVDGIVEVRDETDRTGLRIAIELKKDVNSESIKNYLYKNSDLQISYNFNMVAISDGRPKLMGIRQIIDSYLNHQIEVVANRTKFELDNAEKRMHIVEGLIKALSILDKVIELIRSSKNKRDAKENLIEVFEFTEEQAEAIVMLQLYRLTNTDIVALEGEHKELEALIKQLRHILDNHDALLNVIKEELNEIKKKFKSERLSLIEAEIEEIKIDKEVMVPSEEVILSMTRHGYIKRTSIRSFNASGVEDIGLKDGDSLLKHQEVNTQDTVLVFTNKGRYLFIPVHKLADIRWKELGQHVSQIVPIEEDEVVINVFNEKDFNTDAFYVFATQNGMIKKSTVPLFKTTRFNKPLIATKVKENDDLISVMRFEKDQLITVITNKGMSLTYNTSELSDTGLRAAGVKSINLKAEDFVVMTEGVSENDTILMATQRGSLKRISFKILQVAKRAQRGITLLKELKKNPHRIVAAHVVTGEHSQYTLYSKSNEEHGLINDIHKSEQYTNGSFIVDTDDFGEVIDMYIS
Chain of Topoisomerase IV (P0C1S7 whole entry): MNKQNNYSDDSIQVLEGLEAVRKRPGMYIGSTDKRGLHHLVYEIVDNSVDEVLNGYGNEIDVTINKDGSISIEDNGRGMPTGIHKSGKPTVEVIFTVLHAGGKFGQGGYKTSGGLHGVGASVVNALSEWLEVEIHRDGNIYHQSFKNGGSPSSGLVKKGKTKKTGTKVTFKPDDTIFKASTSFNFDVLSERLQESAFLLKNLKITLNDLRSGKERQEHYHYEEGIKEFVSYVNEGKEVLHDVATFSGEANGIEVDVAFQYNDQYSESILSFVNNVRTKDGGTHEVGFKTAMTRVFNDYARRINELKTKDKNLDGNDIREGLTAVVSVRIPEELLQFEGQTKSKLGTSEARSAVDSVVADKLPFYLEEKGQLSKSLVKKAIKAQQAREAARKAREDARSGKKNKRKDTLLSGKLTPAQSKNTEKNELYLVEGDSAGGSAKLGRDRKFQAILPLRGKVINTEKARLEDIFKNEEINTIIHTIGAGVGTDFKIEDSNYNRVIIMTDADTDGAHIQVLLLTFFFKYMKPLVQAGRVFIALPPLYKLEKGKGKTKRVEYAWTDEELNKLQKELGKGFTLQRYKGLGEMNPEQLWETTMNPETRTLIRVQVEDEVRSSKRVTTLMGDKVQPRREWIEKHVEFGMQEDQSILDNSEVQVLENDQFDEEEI

SMILES | IC50 (DNA gyrase [1]) | IC50 (DNA gyrase [2]) | IC50 [3] | IC50 (Topoisomerase IV) | MIC (Enterococcus faecalis) | MIC (Escherichia coli [4]) | MIC (Pseudomonas aeruginosa) | MIC (Staphylococcus aureus) | MIC (Escherichia coli [5]) | MIC (Escherichia coli [6]) | Activity (Escherichia coli [7]) | Activity [8] | Activity [9]
Cc1[nH]c(C(=O)Nc2nc3ccc(NC(=O)CCN)cc3s2)c(Cl)c1Cl | 110 nM | 1500 nM | 10000 nM | 290 nM | 12.5 µM (≈ 5.15 µg/mL) | > 50 µM | > 50 µM | > 50 µM | > 50 µM | 12.5 µM (≈ 5.15 µg/mL) | – | – | –
Cc1[nH]c(C(=O)Nc2nc3ccc(NC(=O)C(=O)O)cc3s2)c(Cl)c1Cl | – | – | 75 nM | 290 nM | > 50 µM | – | > 50 µM | > 50 µM | > 50 µM | – | – | – | –
CC(=O)Nc1nc2ccc(NC(=O)c3[nH]c(C)c(Cl)c3Cl)cc2s1 | 66 nM | 35400 nM | – | – | > 50 µM | > 50 µM | > 50 µM | > 50 µM | > 50 µM | > 50 µM | 100% | 100% | –
COC(=O)CC(=O)Nc1nc2ccc(NC(=O)c3[nH]c(C)c(Cl)c3Cl)cc2s1 | 200 nM | – | – | – | > 50 µM | > 50 µM | > 50 µM | > 50 µM | > 50 µM | 1.56 µM (≈ 0.688 µg/mL) | 100% | 48% | 59%
Cc1[nH]c(C(=O)Nc2nc3ccc(NC(=O)CNC(=O)OC(C)(C)C)cc3s2)c(Cl)c1Cl | 29 nM | 260 nM | – | – | 3.13 µM (≈ 1.56 µg/mL) | > 50 µM | > 50 µM | > 50 µM | > 50 µM | 0.78 µM (≈ 0.389 µg/mL) | 60% | 100% | –
Cc1[nH]c(C(=O)Nc2nc3ccc(NC(=O)CCNC(=O)OC(C)(C)C)cc3s2)c(Cl)c1Cl | 110 nM | 780 nM | – | – | > 50 µM | > 50 µM | > 50 µM | > 50 µM | > 50 µM | > 50 µM | 100% | 100% | –
CCOC(=O)C(=O)Nc1ccc2nc(NC(=O)c3cc(Br)c(Br)[nH]3)[nH]c2c1 | 4000 nM | – | – | – | > 50 µM | > 50 µM | > 50 µM | > 50 µM | > 50 µM | > 50 µM | 100% | 100% | 100%
Cc1[nH]c(C(=O)Nc2nc3ccc(NC(=O)c4ccncc4)cc3s2)c(Cl)c1Cl | 2500 nM | – | – | – | > 50 µM | > 50 µM | > 50 µM | > 50 µM | > 50 µM | > 50 µM | 100% | 100% | 100%
O=C(O)c1cn(C2CC2)c2cc(N3CCNCC3)c(F)cc2c1=O [CIPROFLOXACIN] | – | – | – | – | – | 0.05 µM (≈ 0.0166 µg/mL) | – | – | – | – | – | – | –
CCOC(=O)C(=O)Nc1nc2ccc(NC(=O)c3[nH]c(C)c(Cl)c3Cl)cc2s1 | 290 nM | – | – | – | > 50 µM | > 50 µM | > 50 µM | > 50 µM | > 50 µM | > 50 µM | 100% | 100% | 69%
Cc1[nH]c(C(=O)Nc2nc3ccc(NC(=O)CN)cc3s2)c(Cl)c1Cl | 280 nM | 380 nM | – | – | 6.25 µM (≈ 2.49 µg/mL) | > 50 µM | > 50 µM | 25 µM (≈ 9.96 µg/mL) | > 50 µM | 3.13 µM (≈ 1.25 µg/mL) | 100% | 100% | –
Cc1[nH]c(C(=O)Nc2nc3ccc(N)cc3s2)c(Cl)c1Cl | 16000 nM | – | – | – | – | – | – | – | – | – | 100% | 100% | 60%
CCOC(=O)C(=O)Nc1ccc2nc(NC(=O)c3[nH]c(C)c(Cl)c3Cl)sc2c1 | 48 nM | – | – | – | > 50 µM | > 50 µM | > 50 µM | > 50 µM | > 50 µM | 50 µM (≈ 22.1 µg/mL) | 100% | 100% | 100%
CC(=O)Nc1ccc2nc(NC(=O)c3[nH]c(C)c(Cl)c3Cl)sc2c1 | 9.5 nM | 400 nM | 4600 nM | 1600 nM | 3.13 µM (≈ 1.2 µg/mL) | > 50 µM | > 50 µM | > 50 µM | > 50 µM | 0.78 µM (≈ 0.299 µg/mL) | – | – | –
O=C(O)CC(=O)Nc1ccc2nc(NC(=O)c3cc(Br)c(Br)[nH]3)[nH]c2c1 | 1500 nM | – | – | – | > 50 µM | > 50 µM | > 50 µM | > 50 µM | > 50 µM | > 50 µM | 100% | 100% | 100%
Cc1[nH]c(C(=O)Nc2nc3ccc(NC(N)=O)cc3s2)c(Cl)c1Cl | 26 nM | 1300 nM | 5200 nM | 5800 nM | > 50 µM | > 50 µM | > 50 µM | > 50 µM | > 50 µM | 1.56 µM (≈ 0.599 µg/mL) | – | – | –
COC(=O)CC(=O)Nc1ccc2nc(NC(=O)c3cc(Br)c(Br)[nH]3)[nH]c2c1 | 7000 nM | – | – | – | > 50 µM | > 50 µM | > 50 µM | > 50 µM | > 50 µM | > 50 µM | 100% | 100% | 100%
O=C(O)C(=O)Nc1ccc2nc(NC(=O)c3cc(Br)c(Br)[nH]3)[nH]c2c1 | 600 nM | 80000 nM | 12000 nM | 31000 nM | > 50 µM | – | > 50 µM | > 50 µM | > 50 µM | – | – | – | –
Cc1[nH]c(C(=O)Nc2ccc3nc(NC(=O)C(=O)O)sc3c2)c(Cl)c1Cl | 29 nM | 250 nM | 6400 nM | 910 nM | > 50 µM | – | > 50 µM | > 50 µM | > 50 µM | – | – | – | –
O=C(O)C(=O)Nc1ccc2nc(NC(=O)c3cc(Br)c(Br)[nH]3)sc2c1 | – | – | – | 10000 nM | – | – | – | – | – | – | – | – | –
